Results published in ChEMBL document CHEMBL1132447, “Structure-activity relationships and molecular modeling analysis of flavonoids binding to the benzodiazepine site of the rat brain GABA(A) receptor complex” (J Med Chem, 1999).

Assays:
[1] = molecular target: GABA-A receptor; anion channel; assay: In vitro affinity against Benzodiazepine receptor binding to rat cortical membranes (using [3H]- flumazenil as radioligand).
Summary of the method: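 Male Wistar rat (~200 g) cerebral cortex membranes, washed in Tris-citrate 50 mM pH 7.1, 2 mg original tissue/mL. Filtered, then scintillation counting. Duplicates.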

[2] = molecular target: GABA-A receptor; anion channel (Rattus norvegicus) (UniProt O09028+P15431+P18506+P18508+P19969+P20236+P23574+P23576+P28471+P28473+P30191+P62813+P63079+P63138+Q91ZM7+Q9ES14); assay: Ratio of Ki value without GABA and Ki value in the presence of GABA.; type: protein-complex assay

SMILES	Ki [1] [nM]	GABA ratio [2]
CCc1c(C(=O)OC)ncc2[nH]c3cc(OC)c(OC)cc3c12	7.6	0.57
Cc1ccc2oc(-c3cccc([N+](=O)[O-])c3)cc(=O)c2c1[N+](=O)[O-]	1.9	1.41
Cc1ccc2sc(-c3cccc([N+](=O)[O-])c3)cc(=O)c2c1	33	1.51
Cc1ccc2oc(-c3ccc([N+](=O)[O-])cc3)cc(=O)c2c1	7300	
Cc1cccc(-c2cc(=O)c3cc(C)ccc3o2)c1	29	1.63
Cc1ccc2oc(-c3cccc([N+](=O)[O-])c3)cc(=O)c2c1	5.6	0.72
Cc1ccc2oc(-c3ccccc3[N+](=O)[O-])cc(=O)c2c1	1000	1.49
Cc1ccc2sc(-c3ccccc3)cc(=O)c2c1	310	1.35
O=c1c(Br)c(-c2ccccc2)oc2ccccc12	> 75000	
O=c1cc(-c2ccc([N+](=O)[O-])cc2)oc2ccc([N+](=O)[O-])cc12	17000	
O=c1cc(-c2cccc([N+](=O)[O-])c2)oc2ccc(Br)cc12		1.4
O=c1cc(-c2cccc([N+](=O)[O-])c2)oc2ccc([N+](=O)[O-])cc12		1.3
O=c1cc(-c2ccccc2)oc2cccc(O)c12 [5-HYDROXYFLAVONE]	1900	1.03
O=c1cc(-c2ccccc2)oc2ccc(Br)cc12 [6-BROMOFLAVONE]	70	1.8
O=c1cc(-c2ccccc2)oc2ccc(O)cc12 [6-HYDROXYFLAVONE]	400	1.06
COc1ccc2oc(-c3ccccc3)cc(=O)c2c1 [6-METHOXYFLAVONE]	570	1.51
Cc1ccc2oc(-c3ccccc3)cc(=O)c2c1 [6-METHYLFLAVONE]	125	0.98
O=c1cc(-c2ccccc2)oc2cc(O)ccc12 [7-HYDROXYFLAVONE]	4200	1.14
O=c1cc(-c2ccc(O)cc2)oc2cc(O)cc(O)c12 [APIGENIN]	770	1.03
O=c1cc(-c2ccccc2)oc2ccc3ccccc3c12 [BETA-NAPHTHOFLAVONE]	1480	1.28
O=c1cc(-c2ccccc2)oc2cc(O)cc(O)c12 [CHRYSIN]	920	0.9
O=c1cc(-c2ccccc2)oc2ccccc12 [FLAVONE]	4200	1.05
